Assay: Toxicity liver stage against HepG2, at 10uM
Assay type: cell-based
Parameters: test concentration 10 uM, cell line HepG2-A16-CD81EGFP
Conditions: human, HepG2-A16-CD81EGFP cells; read-out: INHIBITION
How it was run: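 Uninfected HepG2-A16-CD81EGFP cells, 3 × 10^3 per well, 1536-well, plated on prespotted compound at 10 μM final, parasite-free screening media added to match infected plates; puromycin 10 μM positive, DMSO 0.5% negative; run in parallel with 48 h PbLuc assay at 37 °C, 5% CO2; viability by CellTiter-Glo luminescence, normalized to controls.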

Structure (SMILES) | cytotoxicity at 10 µM
CCOc1cccc(COC(=O)c2ccc(F)cn2)n1 | 0.296%
COc1ccc(C(=O)N2C[C@@H]3CC[C@H]2CN(C)C3)cc1Cl | 5.79%
CCS(=O)(=O)N1Cc2ccnn2CC(c2nc(C)no2)C1 (stereo unspecified) | 6.86%
CCN1C(=O)C(C)(C)c2cc(NC(=O)c3ccco3)ccc21 | -10.2%
Cn1ccc(C(=O)N2CCCC2c2[nH]ncc2C(N)=O)n1 (stereo unspecified) | 15.3%
Cc1cc(C)n(CC2CCCN2C(=O)c2ccc3[nH]c(=O)[nH]c3c2)n1 (stereo unspecified) | 3.18%
COCC1COCCC12CCN(C(=O)CC1Cc3ccccc3C1)CC2 (stereo unspecified) | 4.03%
CN1CCC(NC(=O)Nc2ccc(F)c(Br)c2)C1=O (stereo unspecified) | -137%
O=C(C1CN(Cc2ccsc2)Cc2ccnn2C1)N1CCCC1 (stereo unspecified) | -6.93%
Cc1noc(C(C)C)c1C(=O)NCC1CCCN1Cc1ccccc1 (stereo unspecified) | -4.45%
Cc1nc(C)n(CC2CCCN2Cc2nc(C)c3ccccc3n2)n1 (stereo unspecified) | -12.4%
CC(CN1CCOCC1)NCc1nncn1C1CCCCC1 (stereo unspecified) | 1.52%
Cc1nc[nH]c1CNC1CC(=O)N(CCc2cccc(Cl)c2)C1 (stereo unspecified) | -135%
Cc1nccn1CCN(C)c1nc(-c2cccnc2)nc2c1CCNC2 | -21.2%
COC(=O)c1ccc(OC)c(Cn2cc(Br)cn2)c1 | 3.05%
O=C(Cc1cccnc1)N1CCC(OCc2ccccc2)CC1 | -1.96%
CCC(C)Sc1nncn1-c1ccc(OC)nc1 (stereo unspecified) | -1.35%
Cn1cc(C2CCCN2C(=O)CS(=O)(=O)C2CCCC2)cn1 (stereo unspecified) | -4.8%
COCCN1CCC(NCc2cc(F)ccc2F)C1 (stereo unspecified) | -21.9%
Cc1nn(C)cc1NC(=O)CN1CCN(C2CCCC2)C(=O)C1 | 6.89%
CSCc1cccc(S(=O)(=O)NCCO)c1 | -0.138%
CCOC(=O)N1CCN(C(=O)c2ccc3ccn(C)c3c2)CC1 | -6.57%
CC(C)(C)c1ccc(-c2n[nH]c3c2CN(CC2CCOC2)CC3)cc1 (stereo unspecified) | -40.1%

Structure (SMILES) | cytotoxicity at 10 µM
COCC(C)NC(=O)CN1CCC(C)CC1 (stereo unspecified) | -9.32%
Cc1nn(C)c(C)c1NC(=O)CNc1cccc(CC(F)(F)F)c1 | -4.83%
Fc1cc(Cl)cnc1N1CCCC(c2nccn2Cc2ccccn2)C1 (stereo unspecified) | -3.54%
CC(C)N1CCN(C(=O)c2csc3nc(-c4ccc(Cl)cc4)cn23)CC1 | 1.98%
CCc1nc(C)c(C(=O)N2C[C@@H](C(=O)O)[C@H](C3CC3)C2)s1 | 3.41%
CC(C)N(C)CC(=O)N(C)Cc1nc(C(F)(F)F)cs1 | -2.96%
Cc1nccn1-c1nccnc1C1CCCN(C)C1 (stereo unspecified) | 2.2%
O=C([C@H]1C[C@H]2CN(c3ncc(F)cn3)C[C@@H]1O2)N1CCCC1 | -115%
CCc1cc(C(=O)N2CCC3(CCCN(CCOC)C3=O)C2)cs1 (stereo unspecified) | -146%
CSc1ccc(CN2C[C@@H]3CC[C@@](O)(c4ccc(C)cn4)[C@@H]3C2)cc1 | -15.7%
CN(C)c1nccc(NC(=O)c2ccncc2)n1 | -4.33%
Cc1noc(C)c1CC(=O)N1CC[C@@](C)(O)[C@H](Oc2ccccc2)C1 | 0.935%
Cc1cc(C(=O)N2CCO[C@H]3[C@H](OCCN(C)C)CC[C@@H]32)c(C)[nH]1 | 7.07%
COCCC(=O)NCC1CCC(C(c2ccccn2)N(C)C)CC1 (stereo unspecified) | 11.5%
COc1cc(CNc2cnn(C(C)(C)C)c(=O)c2Cl)ccn1 | 55.9%
C[C@H](NC(=O)c1cnc(-c2ccccc2)nc1O)C(N)=O | 7.06%
CNC(=O)C1Cn2ccnc2C2(CCN(Cc3nccs3)CC2)O1 (stereo unspecified) | -67.2%
Cc1nc(C)c(S(=O)(=O)NC(=O)c2cccs2)s1 | -0.837%
CC(Cn1ccnc1)NCc1nncn1C1CCCCC1 (stereo unspecified) | -4.54%
Cc1cccc(OCC(O)CN2CCC(c3ccn[nH]3)CC2)c1 (stereo unspecified) | -3.6%
Cc1cc(N(C)C)nc(C2CCCNC2)n1 (stereo unspecified) | -3.55%
COc1nc(C)c(C(=O)NCc2cc(N3CCOCC3)ncn2)s1 | 12.9%
CCCc1nc(CN(CC)C(=O)c2ccc(OC)c(OC)c2)no1 | -6.93%

Structure (SMILES) | cytotoxicity at 10 µM
COc1ccc(-c2n[nH]cc2CN2CCSCC2)c(OC)c1 | 6.4%
CCn1ncnc1C1CC(=O)NCc2nc(N3CCOCC3)sc21 (stereo unspecified) | 3.94%
CCn1cnnc1C1CCN(C(=O)C(OC)c2ccccc2)CC1 (stereo unspecified) | 5.25%
O=C(c1cccnc1-n1cncn1)N1CCN(c2ccccc2)CC1 | 4.06%
CN1C(=O)C[C@H]2[C@H]1CCN2Cc1cccc(C#N)c1 | -75.6%
CC(C)CC(=O)N1CC[C@H]2N(C)CC[C@@]2(C(=O)Nc2cccnc2)CC1 | -96.9%
COCCN1C(=O)CCC12CCN(C(=O)CNC(C)=O)CC2 | 3.47%
O=C([C@@H]1Cc2[nH]cnc2CN1CC1CC1)N1CCCC1 | 2.5%
Cc1cc(S(=O)(=O)N2CCCc3cc(Cl)ccc32)sc1C(=O)O | -16%
c1ccc(-n2ncc(CNC3CCc4ncnn4C3)n2)cc1 (stereo unspecified) | -3.38%
N#CC1(NC(=O)Cc2cc(Cl)c3c(c2)OCCO3)CCC1 | -8.05%
CC(=O)c1c(C)cc(C)c(CS(=O)(=O)c2nccn2C)c1C | -4.28%
CNc1cc(C2CCCN2C(=O)CCc2ccccc2F)ccn1 (stereo unspecified) | -2.01%
CC(C)CNC(=O)c1ccc2c(c1)nc1n2CCN(Cc2ccco2)C1 | -3.78%
O=C(C1CCC1)N1CCC2(CC1)OCCO2 | 4.93%
COCC(=O)NC1CC2(CCN(Cc3ccco3)CC2)c2ccccc21 (stereo unspecified) | 5.61%
N#Cc1c(SCCN2CCCCC2)sc2c(O)cc(O)nc12 | -13.1%
Cc1ccc(C(C(=O)O)N(C)CCCN2CCOCC2)c(C)c1 (stereo unspecified) | 0.129%
O=C1CC(c2ccncc2)C2(CCN(C(=O)NC3CC3)CC2)N1 (stereo unspecified) | -3.46%
N#CCCN(CC1CCCO1)C(=O)c1ccc2nonc2c1 (stereo unspecified) | 1.35%
O=C(NCc1ccccn1)C1=NN(c2ccccc2)C(=O)CN1 | -0.855%
Cc1ccc(CN2CCC3(CC2)C(=O)NCCN3CC2CC2)o1 | -66.8%
c1ccc(COC[C@@]23CCC[C@@H]2CN(Cc2ccccn2)C3)nc1 | 1.39%

Structure (SMILES) | cytotoxicity at 10 µM
COc1ccc(NC(=O)c2cnc(C3CCN(C(C)=O)C3)nc2C)cc1 (stereo unspecified) | -2.6%
Cc1ccc(CN2CC[C@H]3[C@H]2CCN3S(=O)(=O)C2CC2)cc1 | 10.2%
Brc1ccc(CNCc2nnc3n2CCCCC3)s1 | -0.254%
O=C1CO[C@H]2CN(S(=O)(=O)c3ccccc3)C[C@H]2N1c1ccccc1 | -2.6%
CCOc1ccccc1CC(=O)N1C[C@H](C2CC2)[C@@H](N)C1 | -2.45%
CC(C)Oc1ccc(-c2csc(Cn3ccc(=O)[nH]c3=O)n2)cc1 | 0.137%
CCn1cncc1CNC(=O)c1ccc(C2CCCN2C(=O)COC)s1 (stereo unspecified) | 6.48%
CN(C)C(CNC(=O)NCCc1cccc(O)c1)c1ccco1 (stereo unspecified) | -4.36%
COCC(=O)NCc1cc(=O)n2c(n1)CN(Cc1ccco1)CCC2 | -89.3%
Cc1ncnc2c1CCN(c1cc(C(F)(F)F)ncn1)CC2 | -2.96%
Cc1cc(CC(=O)NCc2ccnc(OCC(F)(F)F)c2)no1 | -2.17%
CCc1cnc(CN(C)C2CCN(CCCNS(C)(=O)=O)C2)o1 (stereo unspecified) | -3.4%
Cc1nn(C)c2nc(N(CCN(C)C)C3CCCC3)sc12 | -1.93%
CNC(=O)CCc1cc(C2CCCCN2C(C)C)nc(C)n1 (stereo unspecified) | -1.66%
Cc1ccc(-c2ccnc(NC(C)c3n[nH]c(=O)[nH]3)n2)c(C)n1 (stereo unspecified) | 1.33%
c1ccc(Cn2cc3c(n2)C(CNCc2ccco2)OCC3)nc1 (stereo unspecified) | -7.85%
CCC(CC)(CN)NC(C)c1ccccc1 (stereo unspecified) | 4.02%
CC(c1cccc(S(N)(=O)=O)c1)N(C)CCc1ccccc1 (stereo unspecified) | -12%
COCCNC(=O)C1(c2ccc(C)c(OC)c2)CCCC1 | -3.21%
CS(=O)(=O)N1CCCC(Cc2cncc(-c3ccccc3C(=O)O)n2)C1 (stereo unspecified) | -6.41%
Cc1nn(C)c2c(=O)n(Cc3ccc(Cl)cc3)nnc12 | -3.02%
O=C(CC1CC1)N1CC[C@H]2[C@@H]1CCC(=O)N2Cc1ccncc1 | -5.15%
CC(C)S(=O)(=O)C(C)C(=O)NCc1ccccc1COc1ccccc1 (stereo unspecified) | 12.1%

Structure (SMILES) | cytotoxicity at 10 µM
Cc1cccc(CN2CCOCC3(CCN(C4CCOCC4)C3)C2)c1 (stereo unspecified) | -0.819%
COc1c(C2CCCN2C(=O)c2cnc(C)cn2)c(C)nn1C (stereo unspecified) | 2.58%
COC(=O)CCC(=O)N(Cc1ccc2cc[nH]c2c1)C1CC1 | -3.4%
Cc1cnn(CC2CCCN2Cc2coc(-c3ccccc3)n2)c1 (stereo unspecified) | -5.26%
Cn1c(C2CC2)nc2c1CCN(CCOc1cccc(F)c1)C2 | -13.1%
Cc1nn(C)c(C)c1C1CCCN1C(=O)c1ccc(Cl)o1 (stereo unspecified) | -5.15%
O=C(c1ccn(-c2ccccc2Cl)n1)N1CCCSCC1 | 4.22%
CC1CCN(CCCNC(=O)c2ccc(N(C)S(C)(=O)=O)cc2Cl)CC1 | -0.488%
COc1ccc(-c2nc(CN3CCc4cncnc4C3)no2)cc1 | -3.92%
CCN1CCN(C(=O)NCc2cccc(-c3cnn(C)c3)c2)CC1 | -10%
COCCc1noc(C2CCCN(c3ncnc4c3CCC4)C2)n1 (stereo unspecified) | 19.3%
CCC(=O)Nc1ccc2c(ccn2CC(=O)N(CC)CC)c1 | -12.2%
O=C(C1CCOC1)N1CC[C@@H](O)[C@@H]1Cc1ccccc1 (stereo partly specified) | 9.34%
CN(C)c1ccc(CC2CCN(c3cnccn3)C2)nn1 (stereo unspecified) | 2.97%
Cc1nc(NCc2nnc(C)n2C)c2c(CC(C)C)csc2n1 | 9.56%
Cc1nnc(C(C)N2CCc3[nH]c4ccc(Cl)cc4c3C2)o1 (stereo unspecified) | -9.77%
O=C1COc2ccc(S(=O)(=O)NCCC3=CCCCC3)cc2N1 | 5.42%
O=C(NCc1ccc(CO)cc1)C1CCOc2ccccc2C1 (stereo unspecified) | -3.54%
CCC(NS(=O)(=O)c1ccc(C(=O)NC2CC2)cc1)c1cnn(C)c1 (stereo unspecified) | 7.64%
